The values that follow come from ChEMBL document CHEMBL4339227, “Stereoselective Synthesis of C-2 Alkylated Trihydroxypiperidines: Novel Pharmacological Chaperones for Gaucher Disease” (ACS Med Chem Lett, 2019).

The species entered for assay [1] is Homo sapiens. In words: Inhibition of GCase in human leukocytes extracts at 1 mM using 4-methylumbelliferyl-beta-D-glucoside substrate incubated for 1 hr by spectrophotometry relative to untreated control. The class given is cell-based. Put shortly:
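Human leukocyte homogenates were used as the GCase source. Enzyme activity was measured with the test compound at 1 mM, and the result was expressed as percent inhibition.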

A short description of assay [2]: Inhibition of GCase in human leukocytes extracts using 4-methylumbelliferyl-beta-D-glucoside substrate incubated for 1 hr by spectrophotometry. The class given is cell-based. The method in brief:
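Human leukocyte homogenates were used as the GCase source. IC50 was derived from GCase activity measured across a range of inhibitor concentrations.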

Assay [3] is filed under the species Homo sapiens. In words: Chaperone activity at GCase N370/RecNcil mutant in human fibroblasts derived from Gaucher patient assessed as increase in GCase activity at 100 uM incubated for 4 days using 4-methylumbelliferyl-beta-D-glucoside substrate by spectrophotometry relative to untreated control.
Assay [4] is filed under the species Homo sapiens. The experiment in a line: Chaperone activity at GCase N370/RecNcil mutant in human fibroblasts derived from Gaucher patient assessed as increase in GCase activity at 100 uM relative to untreated control.
Assay [5] is filed under the species Homo sapiens. The experiment in a line: Chaperone activity at GCase N370/RecNcil mutant in human fibroblasts derived from Gaucher patient assessed as increase in GCase activity at 50 nM incubated for 4 days using 4-methylumbelliferyl-beta-D-glucoside substrate by spectrophotometry relative to untreated control.
Assay [6] is filed under the species Homo sapiens. In words: Chaperone activity at GCase N370/RecNcil mutant in human fibroblasts derived from Gaucher patient assessed as increase in GCase activity at 1 uM incubated for 4 days using 4-methylumbelliferyl-beta-D-glucoside substrate by spectrophotometry relative to untreated control.
The nature of assay [7]: Competitive inhibition of GCase in human leukocytes extracts using 4-methylumbelliferyl-beta-D-glucoside substrate incubated for 1 hr by spectrophotometry. The class given is cell-based.
For assay [8], the species on record is Homo sapiens. In words: Chaperone activity at GCase L444P GBA gene mutant mutant in human fibroblasts derived from Gaucher patient assessed as increase in GCase activity at 100 uM incubated for 4 days using 4-methylumbelliferyl-beta-D-glucoside substrate by spectrophotometry relative to untreated control.
For assay [9], the species on record is Homo sapiens. In words: Chaperone activity at GCase N370/RecNcil mutant in human fibroblasts derived from Gaucher patient assessed as increase in GCase activity at 10 uM incubated for 4 days using 4-methylumbelliferyl-beta-D-glucoside substrate by spectrophotometry relative to untreated control.
For assay [10], the species on record is Homo sapiens. The experiment in a line: Chaperone activity at GCase N370/RecNcil mutant in human fibroblasts derived from Gaucher patient assessed as increase in GCase activity at 50 uM incubated for 4 days using 4-methylumbelliferyl-beta-D-glucoside substrate by spectrophotometry relative to untreated control.
For assay [11], the species on record is Homo sapiens. In words: Chaperone activity at GCase N370/RecNcil mutant in human fibroblasts derived from Gaucher patient assessed as increase in GCase activity at 10 nM incubated for 4 days using 4-methylumbelliferyl-beta-D-glucoside substrate by spectrophotometry relative to untreated control.
The species named for assay [12] is Homo sapiens. In words: Chaperone activity at GCase N370/RecNcil mutant in human fibroblasts derived from Gaucher patient assessed as increase in GCase activity incubated for 4 days using 4-methylumbelliferyl-beta-D-glucoside substrate by spectrophotometry relative to untreated control.

Activity calls are given as the source filed them. The calls are words filed in the database; no cut-off is given here.

The inhibition is the percentage by which the read-out fell short of the control. Read a low inhibition as a weak effect. What is called IC50 is the point on the concentration scale where inhibition reaches its midpoint. High values mean lower potency, low ones higher potency. `CCCCCCCCCCCCC[C@H]1NC[C@@H](O)[C@@H](O)[C@@H]1O` came in with an inhibition in the assay filed under Homo sapiens [1] of 98%. In [2], it took 9 µM to reach half-maximal inhibition (IC50).

In the case of `CCCCCCCCN1C[C@@H](O)C(O)[C@H](O)C1`, the fold change (FC) in the assay filed under Homo sapiens [3] amounted to 1.26; in the assay listed under Homo sapiens [4], 1.25. In the assay listed under Homo sapiens [1], this compound gave an inhibition of 98%. In addition, 30 µM corresponded to half-maximal inhibition in assay [2] (IC50).

`CCCCCCCCCCC[C@@H]1NC[C@@H](O)[C@@H](O)[C@@H]1O`: the fold change (FC) in the assay listed under Homo sapiens [5] came out at 1.3. In the assay filed under Homo sapiens [1], the inhibition was determined as 96%. Further, in [2], the half-inhibitory concentration (IC50) was found to be 100 µM.

On to `CCCCCCCCCCC[C@H]1NC[C@@H](O)[C@@H](O)[C@@H]1O`, for which the fold change (FC) in the assay listed under Homo sapiens [5] was 1.2. Also, the inhibition in the assay listed under Homo sapiens [1] was 100%. This compound showed a concentration for half-maximal inhibition (IC50) in assay [2] of 7 µM.

For the compound `CCCCCCCCCCCC[C@@H]1NC[C@@H](O)[C@@H](O)[C@@H]1O`, in the assay listed under Homo sapiens [6], the fold change (FC) amounted to 1.4. The compound further returned an inhibition in the assay filed under Homo sapiens [1] of 91%. The IC50 in assay [2] amounted to 23.3 µM.

What is called Ki is a dissociation constant, usually derived from enzyme kinetics or from competition with a known ligand. A high value points to a looser hold on the target. In turn, `CCCCCCCC[C@H]1NC[C@@H](O)[C@@H](O)[C@@H]1O` registered an inhibition constant Ki in assay [7] of 18.5 µM. The fold change (FC) in the assay listed under Homo sapiens [8] is 1.8; in the assay listed under Homo sapiens [9] it was 1.6; in the assay filed under Homo sapiens [10], 1.9; in the assay listed under Homo sapiens [11], 1.4. This compound also displayed an inhibition in the assay listed under Homo sapiens [1] of 100%. In assay [2], this compound yielded an IC50 of 29.3 µM.

`CCCCCCCCCCCC[C@H]1NC[C@@H](O)[C@@H](O)[C@@H]1O` returned a Ki in assay [7] of 3.6 µM. In addition, the fold change (FC) in the assay filed under Homo sapiens [6] stood at 1.4. This compound also had an inhibition in the assay filed under Homo sapiens [1] of 95%. The same compound displayed a half-maximal inhibitory concentration (IC50) in assay [2] of 1.5 µM.

Consider `CCCCCCCC[C@@H]1NC[C@@H](O)[C@@H](O)[C@@H]1O`, for which the inhibition in the assay listed under Homo sapiens [1] is 80%. Moreover, in the assay filed under Homo sapiens [11], the fold change (FC) is 1.3. In [2], this compound came in with a concentration for half-maximal inhibition (IC50) of 93.5 µM.

In turn, `CCCCCCCC[C@H]1[C@@H](O)[C@H](O)[C@H](O)CN1C` yielded an inhibition in the assay filed under Homo sapiens [1] of 50%. Also, in assay [2], the IC50 is above 1000 µM.

For `CCCCCCCCCCCCC[C@@H]1NC[C@@H](O)[C@@H](O)[C@@H]1O`, in the assay filed under Homo sapiens [12], the outcome was inactive. In the assay filed under Homo sapiens [1], this compound gave an inhibition of 88%. The compound also had an IC50 in assay [2] of 160 µM.
